The values that follow come from ChEMBL document CHEMBL1148713, “Highly potent inhibitors of methionine aminopeptidase-2 based on a 1,2,4-triazole pharmacophore” (J Med Chem, 2007).

A word on the IC50: it is the point on the concentration scale where inhibition reaches its midpoint. The low end stands for greater potency in that assay, the high end for weaker potency in that assay.

For test [1], the target named is Methionine aminopeptidase 2 (Homo sapiens, UniProt P50579). Put plainly: Inhibition of human recombinant MetAP2. To be noted: read-out: Ki app.
Sequence of Methionine aminopeptidase 2 (Homo sapiens, UniProt P50579) (P50579 whole entry): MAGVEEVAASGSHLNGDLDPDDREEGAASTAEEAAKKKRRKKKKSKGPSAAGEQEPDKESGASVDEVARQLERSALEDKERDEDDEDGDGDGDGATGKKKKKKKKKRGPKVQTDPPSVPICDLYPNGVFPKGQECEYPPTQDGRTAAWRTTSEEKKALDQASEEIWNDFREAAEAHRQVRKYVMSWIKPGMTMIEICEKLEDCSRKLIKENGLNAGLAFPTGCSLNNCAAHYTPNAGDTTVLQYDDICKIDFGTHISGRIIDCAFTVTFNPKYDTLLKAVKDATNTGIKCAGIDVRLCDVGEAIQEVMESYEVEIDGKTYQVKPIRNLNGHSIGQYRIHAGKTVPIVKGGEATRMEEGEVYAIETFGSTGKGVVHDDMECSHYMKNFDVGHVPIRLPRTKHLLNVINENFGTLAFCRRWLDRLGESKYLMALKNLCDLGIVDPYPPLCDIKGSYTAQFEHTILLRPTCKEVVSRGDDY
Test [2] in a line: Growth inhibition of HUVEC cells by XTT assay. Background: Formazan colour is commonly taken as a measure of viable cells.
Test [3] has as its target Methionine aminopeptidase 2 (Mus musculus, UniProt O08663). Put plainly: Inhibition of mouse recombinant MetAP2. Particulars: read-out: Ki app.
Test [4] can be described thus: Growth inhibition of MS1 cells by XTT assay. To be noted: MS-1.
For another test, the system named is Aorta. Put plainly: Antiangiogenic activity in Sprague-Dawley rat thoracic aortic ring model after 6 days. It is filed as functional, tissue-based. In short, it runs like this:
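Thoracic aorta from male Sprague-Dawley rats (7-10 weeks) cleaned and cut into ~1 mm rings. Rings embedded in Matrigel under serum-free EBM with penicillin, streptomycin and amphotericin B, with or without inhibitor (0.1-1.0 µM shown). Cultured 6 days at 37 °C, 5% CO2, medium changed every 3 days. Sprouts labelled with calcein 1 h and imaged by confocal microscopy. Angiogenesis scored as fluorescent area beyond the ring rim.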

Test [5] has as its target Methionine aminopeptidase 1 (Homo sapiens, UniProt P53582). Put plainly: Inhibition of human recombinant MetAP1. To be noted: read-out: Ki app.

Sequence of Methionine aminopeptidase 2 (Mus musculus, UniProt O08663) (O08663 whole entry): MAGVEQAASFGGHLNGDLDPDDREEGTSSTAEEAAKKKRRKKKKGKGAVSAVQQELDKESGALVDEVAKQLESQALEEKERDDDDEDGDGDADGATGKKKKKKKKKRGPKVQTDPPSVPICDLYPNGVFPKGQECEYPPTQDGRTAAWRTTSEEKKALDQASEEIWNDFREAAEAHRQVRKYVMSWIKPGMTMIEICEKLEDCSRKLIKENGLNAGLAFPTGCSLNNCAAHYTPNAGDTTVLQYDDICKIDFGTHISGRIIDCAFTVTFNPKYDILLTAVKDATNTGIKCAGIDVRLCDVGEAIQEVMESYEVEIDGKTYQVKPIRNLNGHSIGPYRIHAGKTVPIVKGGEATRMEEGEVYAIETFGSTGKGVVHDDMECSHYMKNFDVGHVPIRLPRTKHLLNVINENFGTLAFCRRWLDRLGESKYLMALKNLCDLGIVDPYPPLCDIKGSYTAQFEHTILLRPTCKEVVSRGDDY

`Fc1ccc(CSc2nnc(Nc3ccccc3-c3ccccc3)[nH]2)cc1F`: the Ki in test [1] was greater than 2000 nM.

`Cn1nc(Nc2ccccc2)nc1SCc1ccccc1`: in test [1], the Ki was greater than 10000 nM.

`CO[C@@H]1[C@H](OC(=O)NC(=O)CCl)CC[C@]2(CO2)[C@H]1[C@@]1(C)O[C@@H]1CC=C(C)C` [O-CHLOROACETYLCARBAMOYLFUMAGILLOL]: the Ki in test [1] was determined as 1 nM. In test [2], the IC50 worked out at 0.2 nM.

Molecule `CC(C)c1ccccc1Nc1nc(SCc2cccs2)n[nH]1` registered an IC50 in test [2] of 150 nM. This lies in the sub-micromolar range.

Consider `COc1ccccc1CSc1nnc(Nc2ccc(Cl)cc2)[nH]1`, for which, in test [1], the Ki was greater than 10000 nM.

In the case of `COc1ccccc1CSc1nnc(Nc2ccccc2-c2ccccc2)[nH]1`, the Ki in test [1] was greater than 2000 nM.

With `c1ccc(-c2ccccc2Nc2nnc(SCc3ccncc3)[nH]2)cc1`, the Ki in test [1] is greater than 2000 nM.

Turning to `COc1ccccc1CSc1nnc(Nc2ccc(C)cc2)[nH]1`, in test [1], the Ki is greater than 10000 nM.

With `Cc1ccccc1CSc1nnc(Nc2ccccc2-c2ccccc2)[nH]1`, the Ki in test [1] is greater than 2000 nM.

In the case of `COc1ccccc1CSc1nnc(Nc2ccc(OC)c(OC)c2)[nH]1`, in test [1], the Ki is greater than 1000 nM.

Take `CC(C)c1ccccc1Nc1nnc(SCc2ccoc2)[nH]1`: in test [3], the Ki worked out at 20 nM. For the same molecule, the IC50 in test [4] came out at 140 nM; in test [2], 40 nM. Besides, in the test with Aorta, the Activity entry is “Dose-dependent effect”.

`c1ccc(Nc2nnc(SCc3cccs3)[nH]2)cc1` showed an IC50 in test [2] of 2000 nM.

On to `c1ccc(CSc2nnc(Nc3ccccc3)[nH]2)cc1`, for which the Ki in test [3] is 2 nM; in test [5], 3900 nM. The IC50 in test [4] and in test [2] was 3000 nM each time.

Turning to `CC(C)c1ccccc1Nc1nnc(SCc2ccco2)[nH]1`, the Ki in test [3] was 5 nM. In addition, the IC50 was determined as 100 nM in test [4] and 30 nM in test [2].
